Bioassay records deposited in PubChem by Johns Hopkins Ion Channel Center.
KCNQ1 block: blocks the human KCNQ1 potassium channel. CHO-K1 KCNQ1, FluxOR thallium flux fluorescence; hits give high values. B-score at 10 µM. hit rate 1.3% among 310,000;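 active = compounds whose thallium flux B-score, printed positive for inhibition, exceeds three library SD while starting fluorescence stays within three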;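 also: channel opened by potassium depolarization with thallium stimulus after 20 min compound exposure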
KCNK9 block: blocks the human KCNK9 two-pore domain potassium channel | Q9NPC2 | HEK293 KCNK9, FluxOR thallium flux fluorescence; hits give low values | hit rate 1.2% among 310,000 | B-score at 10 µM;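 active = ratio B-score over 3 SD below the library mean, with starting fluorescence within 5 SD of its mean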;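 also: negative B-score means less thallium flux so channel inhibition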
hERG rescue: shields human hERG channel from block by proarrhythmic agents | Q12809 | CHO-hERG, FluxOR thallium flux, dofetilide IC70 present | activation (rescue from dofetilide block), less the hit threshold, % at 10 µM | hit rate 0.51% among 310,000 | AID 1511;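 active = activation above the mean of controls blocked by dofetilide plus 5 SD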;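 also: thallium influx through hERG after potassium depolarization seen as dye fluorescence rise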
Kir21 block: blocks the mouse Kir2.1 inward-rectifier potassium channel | P35561 | HEK293-Kir2.1, FluxOR thallium flux fluorescence; hits give low values | B-score at 10 µM | hit rate 0.85% among 310,000;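 active = fluorescence ratio B-score at or below minus 3 SD of library scores, with starting-brightness B-score within 2 SD, cut at about -4.2 in these data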;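 also: channel flux triggered by added potassium and thallium sulfate stimulus; B-score of peak minus minimum fluorescence over baseline after thallium stimulus; more negative B-score means stronger Kir2.1 block with less thallium influx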
KCNK3 block: human KCNK3 channel inhibition, primary screen | O14649 | CHO-KCNK3 thallium flux, FluxOR fluorescence; hits give low values | B-score at 10 µM | hit rate 0.84% among 340,000;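 active = B-score under library mean minus 4 SD, starting fluorescence ratio at most library mean plus 5 SD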;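 also: more negative B-score means stronger inhibition of thallium flux through KCNK3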
Target sequence (O14649 whole entry, looked up): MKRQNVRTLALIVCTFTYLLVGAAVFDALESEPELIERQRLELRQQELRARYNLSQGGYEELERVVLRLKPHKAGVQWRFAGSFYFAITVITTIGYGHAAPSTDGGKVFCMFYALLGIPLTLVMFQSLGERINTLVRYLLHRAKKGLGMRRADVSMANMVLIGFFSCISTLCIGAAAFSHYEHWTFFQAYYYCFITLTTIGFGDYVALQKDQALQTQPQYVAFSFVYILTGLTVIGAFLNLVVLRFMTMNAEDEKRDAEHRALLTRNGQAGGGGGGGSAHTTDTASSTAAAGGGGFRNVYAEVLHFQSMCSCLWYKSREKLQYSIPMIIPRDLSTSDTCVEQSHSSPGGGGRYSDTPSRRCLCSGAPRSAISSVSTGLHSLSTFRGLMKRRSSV
KCNQ1 pot: potentiates or activates the human KCNQ1 potassium channel | P51787 | CHO-K1 KCNQ1, thallium flux FluxOR fluorescence; hits give high values | B-score at 10 µM | hit rate 0.35% among 310,000;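 active = fluorescence ratio B-score, a plate-corrected score, at least three library SD, with initial intensity B-score within 5 SD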
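Assay system: CHO-K1 cells stably expressing KCNQ1; Medium: assay buffer with matched DMSO; Also added: K+/Tl+ depolarizing stimulus; Dosing: single dose; Timing: dye 90 min, compound 20 min, room temperature; Measured by: kinetic FluxOR thallium fluorescence, 10-s 1-Hz baseline, 110-s post-stimulus read; Read-out: peak-minus-minimum fluorescence over initial fluorescence, negative-control normalized, B-scored.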
KCNK3 inh conf: confirmation of human KCNK3 two-pore domain potassium channel inhibitors | ratio percent of control, % at 10 µM | AID 651638 | hit rate 99% among 2,400 | CHO-KCNK3 thallium flux, FluxOR fluorescence; 0% buffer, 100% carvedilol maximal block | shares compounds with KCNK3 block;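 active = ratio percent of control, averaged over triplicates, above buffer control mean plus 5 SD, cut at about 64% in these data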;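 also: ratio is the fluorescence rise from min to max over baseline after thallium stimulus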
KCNK3 uninduced: counter-screen for KCNK3 inhibitors: effect in non-induced cells | shares compounds with KCNK3 block | non-induced KCNK3 parental cells, FluxOR thallium flux; hits give low values | thallium flux ratio (lower = more inhibition) at 10 µM | hit rate 40% among 2,400;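 active = thallium flux ratio, averaged over three wells, more than 5 SD below the buffer control mean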;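 also: host cells are CHO cells without KCNK3 induction; ratio is peak minus trough fluorescence over baseline then normalized to buffer controls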
An asterisk follows results filed as active. A selection: hits, their analogues and other compounds. The true share with any hit is near 3.8%.

`CC1=[N+](C)c2c(ccc3cccnc23)C1(C)C` gave KCNK3 block -12*, KCNK3 inh conf 119* and KCNK3 uninduced inactive.
COc1ccc2nc(NC(=O)Nc3ccccc3)sc2c1 was read as KCNQ1 block inactive, KCNK9 block inactive, hERG rescue -7, Kir21 block 0.05, KCNK3 block inactive and KCNQ1 pot inactive.
CC1=C(C(=O)Nc2cccc(C(=O)NCc3ccc(F)cc3)c2)SCCO1 was read as KCNQ1 block inactive, KCNK9 block inactive, hERG rescue -9, Kir21 block -0.65, KCNK3 block -9*, KCNQ1 pot inactive, KCNK3 inh conf 84* and KCNK3 uninduced inactive.
For CCc1ccc(N2C(=O)C(Cl)=C(N3CCCCCC3)C2=O)cc1 the results were KCNQ1 block inactive, KCNK9 block -7.1*, hERG rescue -7, Kir21 block 0.23, KCNK3 block inactive, KCNQ1 pot inactive, KCNK3 inh conf 117* and KCNK3 uninduced 0.15*.
Screening Cc1ccc(-c2nc(C(Cl)Cl)c3ccccc3n2)cc1 returned KCNQ1 block inactive, KCNK9 block inactive, hERG rescue -10, Kir21 block 0.54, KCNK3 block -9.2*, KCNQ1 pot inactive, KCNK3 inh conf 114* and KCNK3 uninduced inactive.
c1ccc(Oc2cccc(OCCCCSc3ncccn3)c2)cc1 was read as KCNQ1 block inactive, KCNK9 block inactive, hERG rescue -11, Kir21 block -0.17, KCNK3 block -11*, KCNQ1 pot inactive, KCNK3 inh conf 89* and KCNK3 uninduced 0.15*.
`COc1ccccc1NC(=O)c1ccccc1Oc1ccccc1` gave KCNQ1 block inactive, KCNK9 block inactive, hERG rescue -8, Kir21 block 0.03, KCNK3 block -8.8*, KCNQ1 pot inactive, KCNK3 inh conf 122* and KCNK3 uninduced 0.12*.
COc1ccc(Cl)cc1-n1c(=S)sc2c(=O)[nH]c(SCC(=O)C(C)(C)C)nc21 was read as KCNQ1 block inactive, KCNK9 block inactive, hERG rescue -16, Kir21 block -0.21, KCNK3 block -9*, KCNQ1 pot inactive, KCNK3 inh conf 88* and KCNK3 uninduced 0.14*.
Screening COCCNC(=O)c1cc(-c2ccccc2)nn1CC1CC(c2cccc([N+](=O)[O-])c2)=NO1 (configuration not stated) returned KCNQ1 block inactive, KCNK9 block inactive, hERG rescue -8, Kir21 block 0.96, KCNK3 block inactive and KCNQ1 pot inactive.
Cc1cc(/C=C2\SC(=S)NC2=O)c(C)n1-c1cccc(O)c1 was read as KCNQ1 block inactive, KCNK9 block -7.3*, hERG rescue -17, Kir21 block -2.7, KCNK3 block -8.9*, KCNQ1 pot inactive, KCNK3 inh conf 113* and KCNK3 uninduced 0.15*.
COc1ccc(CN2C(=O)c3cccc4cccc2c34)cc1F was read as KCNQ1 block inactive, KCNK9 block inactive, hERG rescue -9, Kir21 block -0.16, KCNK3 block -9.3*, KCNQ1 pot inactive, KCNK3 inh conf 90* and KCNK3 uninduced inactive.
Screening CCOC(=O)CC(=O)c1cc(OC)c(OC)c(OC)c1 returned KCNQ1 block inactive, KCNK9 block inactive, hERG rescue -15, Kir21 block -2.6, KCNK3 block inactive and KCNQ1 pot inactive.
`Cc1ccc(C(=O)C(C(=O)/C=C/c2ccccc2)=C2SCCCS2)cc1` gave KCNQ1 block inactive, KCNK9 block inactive, hERG rescue -10, Kir21 block -1.4, KCNK3 block inactive and KCNQ1 pot inactive.
For Cc1ccc2nc(-c3ccc(NC(=S)NC4CC(C)(C)NC(C)(C)C4)cc3)sc2c1 the results were KCNQ1 block 8*, KCNK9 block inactive, hERG rescue -32, Kir21 block -5.1*, KCNK3 block -15*, KCNQ1 pot inactive, KCNK3 inh conf 125* and KCNK3 uninduced 0.15*.
Cc1cc(NC(=O)CSCC(=O)N(C)Cc2c(F)cccc2Cl)no1 was read as KCNQ1 block inactive, KCNK9 block inactive, hERG rescue -6, Kir21 block -0.01, KCNK3 block inactive and KCNQ1 pot inactive.
`C[C@H](CO)N1C[C@H](C)[C@@H](CN(C)S(=O)(=O)c2ccccc2)Oc2c(NC(=O)CCC(F)(F)F)cccc2C1=O` gave KCNK3 block -12*, KCNK3 inh conf 110* and KCNK3 uninduced inactive.
`COc1ccc(C2Nc3ccccc3C(=O)N2c2ccc(C)cc2)cc1Cn1nnc2ccccc21` (configuration not stated) gave KCNQ1 block inactive, KCNK9 block inactive, hERG rescue -12, Kir21 block -1.1, KCNK3 block -8.8*, KCNQ1 pot inactive, KCNK3 inh conf 111* and KCNK3 uninduced 0.16*.
`CC1(C)CC(=O)C2=C(C1)c1c(ccc3ccccc13)NC2c1ccc(Br)o1` (configuration not stated) gave KCNQ1 block inactive, KCNK9 block inactive, hERG rescue -12, Kir21 block -0.72, KCNK3 block -10*, KCNQ1 pot inactive, KCNK3 inh conf 113* and KCNK3 uninduced inactive.
Screening O=C(NC1CCN(Cc2ccccc2)CC1)c1cccc(S(=O)(=O)Nc2ccc(SC(F)F)cc2)c1 returned KCNK3 block inactive.
For COC(=O)c1sccc1NC(=O)c1ccc(C(C)C)cc1 the results were KCNQ1 block inactive, KCNK9 block inactive, hERG rescue -10, Kir21 block -1.8, KCNK3 block -11*, KCNQ1 pot inactive, KCNK3 inh conf 100* and KCNK3 uninduced inactive.
`Cc1ccccc1-c1cc(-c2ccccc2O)on1` gave KCNQ1 block inactive, KCNK9 block inactive, hERG rescue -7, Kir21 block 1.4, KCNK3 block -9.2*, KCNQ1 pot inactive, KCNK3 inh conf 118* and KCNK3 uninduced inactive.
For COc1ccc(Nc2ncccc2C(=O)Nc2ccccc2)cc1 the results were KCNQ1 block inactive, KCNK9 block inactive, hERG rescue -8, Kir21 block -0.48, KCNK3 block inactive and KCNQ1 pot inactive.
